System: MS2 coat protein
Experiment: apparent Kd, MS2 coat protein; higher = weaker binding; RNA-MaP array; tryptophan 2.4 mM where present
Method in brief: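 Stalled E. coli RNA polymerase produced the designs on Illumina sequencing-chip clusters. SNAP-549-labelled MS2 coat protein was added from 0.7 or 1.5 nM, doubling to 3 µM, without and then with constant ligand, in 100 mM Tris-HCl pH 7.5, 80 mM KCl, 4 mM MgCl2, BSA, DTT, yeast tRNA and Tween-20. The apparent Kd is the median of filtered per-cluster fits of green signal normalised to red-channel RNA signal and control-cluster median Fmax.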

[1] = designed as: ON switch for tryptophan, no ligand
[2] = ligand present: tryptophan, designed as: ON switch for tryptophan
[3] = designed as: OFF switch for tryptophan, no ligand
[4] = ligand present: tryptophan, designed as: OFF switch for tryptophan

| Sequence | apparent Kd [1] [nM] | apparent Kd [2] [nM] | apparent Kd [3] [nM] | apparent Kd [4] [nM] |
| --- | --- | --- | --- | --- |
| UGUCGGCGAAAGUUGGCGUGUCUUGCUGGUCGAGGACCGGUACGGCCGCCACUCGAUCCUUCGCACAUGAGGAUCACCCAUGUUG | 25.5 | 28.5 | – | – |
| GGGUGGUAGGCGGCCGCCACUGAUUUUUAUUUAUAGAUGACAUGAGGAUCACCCAUGUAGAUAUGCAGGACCGGGCCUGUUGUUU | 19.3 | 17.8 | – | – |
| AAUACCGGUCCUCGAAGGUGAUCCUCAUAACGAGGACCGGUACGGCCGCCACUCGAUAACAUGAGGAUCACCCAUGUAAUAAUAA | – | – | 187 | 138 |
| AGCCGCGUUCUUUCUUUCUUUCUAGCGGCACGAGGACCGGUACGGCCGCCACUCGCCCACAUGAGGAUCACCCAUGUAGUGGGUG | – | – | 18.8 | 80.6 |
| CCGCACAUGAGGAUCACCCAUGUCCGGGUUCGAGGACCGGUACGGCCGCCACUCGGACAUGUGCGCCCUUCAUGCACUGUAUAAA | 129 | 60.9 | – | – |
| AUAUAUACAUGAGGAUCACCCAUGUUAUUUCGAGGACCGGUACGGCCGCCACUCGAUAGAGUAGAAGUAACAUGUGUUAGUUGAU | 22.3 | 47 | – | – |
| AGAUUCGACACGGCCGCCACUUGUGGUGGAUUAUCCAGUGUCGAACAUGAGGAUCACCCAUGUACAAGGACCGGGUGUUGAGUCU | – | – | 90.4 | 282 |
| UAUCUACAUAUAUAGGUUAUUCGAUUAUUUCGAGGACCGGUACGGCCGCCACUCGUUAACAUAUACAUGAGGAUCACCCAUGUUA | 15.4 | 14.5 | – | – |
| GAUAUGGAAACAUGUCAGAUCCUUACCGGUCGAGGACCGGUACGGCCGCCACUCGCAAAUAUUGUACAUGAGGAUCACCCAUGUA | – | – | 13.1 | 13.6 |
| UAAACUACACAUGAGGAUCACCCAUGUGGCCGAGGACCGGUACGGCCGCCACUCGUGUGUUAAUAAAAGAACCGCAAAGUUCUUU | 277 | 75.9 | – | – |
| CGAGUAAGAACAAUCGAAUAACGGUUUUCGCGAGGACCGGUACGGCCGCCACUCGUGUGAUAUAACACAUGAGGAUCACCCAUGU | 26.3 | 24.4 | – | – |
| CCUCAAUCGUCGGCCGCCACUGGAUCAUGCGGAUACAUGAGGAUCACCCAUGUGGGUGUGGUACGCAGGACCGGGACAAGACCCG | 340 | 244 | – | – |
| AAAGAUCGGAAACGAUCGGCGGCUUGGGCGCGAGGACCGGUACGGCCGCCACUCGGGAAACAUGAGGAUCACCCAUGUUGCUAGC | – | – | 13.7 | 15.2 |
| GGAUUACGAAAGUAGUCCAUCAAGUUCGAGCGAGGACCGGUACGGCCGCCACUCGAACAUGAGGAUCACCCAUGUAGCGAAAGCU | 284 | 255 | – | – |
| GACCCAUGAGUUGCAAAAGCUCAUGGGUCGCGAGGACCGGUACGGCCGCCACUCGGCUGUACAUGAGGAUCACCCAUGUCAGGGU | 371 | 529 | – | – |
| GCAUCCUAGUCGGCCGCCACUGGUACGAACACCUUCACCCGUGUGCACAUGAGGAUCACCCAUGUCAGGACCGGGACUAGGAUGC | 9.36 | 9.66 | – | – |
| AGAAUAUAGUCGGCCGCCACUCUUCAUACAUGAGGAUCACCCAUGUUUAAUUCUUGGAUAUUCUUGAGGACCGGGACAUAGGCAU | 18.4 | 16.8 | – | – |
| GCUAGGUCAUCGGCCGCCACUAACGACGGUUCCAACAUGAGGAUCACCCAUGUGCCACAUGCGCAUAGGACCGGGAUGACCUAGC | 33 | 21 | – | – |
| UAAACUACACAUGAGGAUCACCCAUGUGGCCGAGGACCGGUACGGCCGCCACUCGUGUGUUAAUAAAAGAACUGCAAAGUUCCUU | 295 | 86.1 | – | – |
| AUGGUCGACGAUCUGCGAAAAGCAGAUCGACGAGGACCGGUACGGCCGCCACUCGUGUUCAUUAAACAUGAGGAUCACCCAUGUA | 48.8 | 21.1 | – | – |
| UCGUUUUAGUCGGCCGCCACUGAACUCAUGUUCAACAUGAGGAUCACCCAUGUACCUUAUUUUAACAGGACCGGGACGUAAUAGA | – | – | 123 | 97.5 |
| CCAUAAGUACCGGUCCUCAGAUCCUCAUGACGAGGACCGGUACGGCCGCCACUCGAAACAUGAGGAUCACCCAUGUAAUAAUAUC | – | – | 30.6 | 24.6 |
| GUCCUAAGGUCGGCCGCCACUGUAGAGUGUGAGCCAUCACAUGAGGAUCACCCAUGUUGUUGCUAUAGGACCGGGAUUGUAGGAC | – | – | 12 | 16.4 |
| UGCUAGUGAUCGGCCGCCACUGGCACCUUGAGGAUCCUGCUAAAGUACAUGAGGAUCACCCAUGUCAGGACCGGGAUCAUCAGUG | – | – | 10.4 | 10.5 |
| ACAUGAGGAUCACCCAUGUACAUCACCCGACGAGGACCGGUACGGCCGCCACUCGGGUAUAUAUAUACAUCGGGUGAUUUUACGU | 18.5 | 18 | – | – |
| AUAAUGAGUGGUGGAUAGGUGAUCCUCUUACGAGGACCGGUACGGCCGCCACUCGAUAACAUGAGGAUCACCCAUGUAAUAAUAA | – | – | 15.7 | 49.9 |

Source: the EternaBench riboswitch data
